Test results: ChEMBL document CHEMBL1140709, “Design, synthesis, and biological evaluation of (E)-styrylbenzylsulfones as novel anticancer agents” (J Med Chem, 2008)
The source made the active and inactive calls. No cut-off for these calls is given here.

Key:
A549 = experiment: Antitumor activity against human A549 cells by trypan blue exclusion assay; assay type: functional, cell-based
Method in brief: (§1)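 Tumour cells were grown in DMEM or RPMI with 10% fetal bovine serum and 1 unit/mL penicillin-streptomycin. They were seeded in six-well dishes at 1.0 × 10⁵ cells/mL/well, and compound was added 24 h later over a range of concentrations. After 96 h of exposure, viable cells in duplicate wells were counted by trypan blue exclusion.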

MIA PaCa-2 [1] = experiment: Antitumor activity against human MiaPaCa2 cells by trypan blue exclusion assay; assay type: functional, cell-based; method in brief: as §1
[2] = Antitumor activity against human U87 cells by trypan blue exclusion assay; assay type: functional, cell-based, U-87MG ATCC; details: U-87 MG; method in brief: as §1
DLD-1 = experiment: Antitumor activity against human DLD1 cells by trypan blue exclusion assay; assay type: functional, cell-based; method in brief: as §1
PC-3 = experiment: Antitumor activity against […] human PC3 cells by trypan blue exclusion assay; assay type: functional, cell-based; method in brief: as §1
MCF7 = experiment: Antitumor activity against ER-positive human MCF7 cells by trypan blue exclusion assay; assay type: functional, cell-based; method in brief: as §1
DU-145 [3] = experiment: Antitumor activity against AR-negative human DU145 cells by trypan blue exclusion assay; assay type: functional, cell-based; method in brief: as §1
SK-OV-3 = experiment: Antitumor activity against human SKOV3 cells by trypan blue exclusion assay; assay type: functional, cell-based; method in brief: as §1
COLO 205 = experiment: Antitumor activity against human COLO205 cells by trypan blue exclusion assay; assay type: functional, cell-based; method in brief: as §1
Raji = experiment: Antitumor activity against human Raji cells by trypan blue exclusion assay; assay type: functional, cell-based; method in brief: as §1
BT-20 [4] = experiment: Growth inhibition of human BT20 after 3 weeks by soft agar colony formation assay; assay type: functional, cell-based
Method in brief: (§2)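 Noble agar: 0.8% bottom layer; cells (1.0 × 10⁵ for MIA-PaCa-2) in medium with compound at various concentrations, mixed into 0.4% top agar. Each concentration in triplicate; 3 weeks at 37 °C, 5% CO₂. Stained with 0.05% nitroblue tetrazolium for 48 h and colonies photographed.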

SW480 = experiment: Antitumor activity against human SW480 cells by trypan blue exclusion assay; assay type: functional, cell-based; method in brief: as §1
Daudi = experiment: Antitumor activity against human Daudi cells by trypan blue exclusion assay; assay type: functional, cell-based; method in brief: as §1
[5] = Antitumor activity against human RF48 cells by trypan blue exclusion assay; assay type: functional, cell-based; method in brief: as §1
2008 = experiment: Antitumor activity against human 2008 cells by trypan blue exclusion assay; assay type: functional, cell-based; method in brief: as §1
[6] = Antitumor activity against human N417 cells by trypan blue exclusion assay; assay type: functional, cell-based; method in brief: as §1
SK-MEL-28 = experiment: Antitumor activity against human SK-MEL-28 cells by trypan blue exclusion assay; assay type: functional, cell-based; method in brief: as §1
CEM/C2 = experiment: Antitumor activity against human multidrug-resistant CEM/C2 cells by trypan blue exclusion assay; assay type: functional, cell-based; method in brief: as §1
K562 = experiment: Antitumor activity against human K562 cells by trypan blue exclusion assay; assay type: functional, cell-based; method in brief: as §1
[7] = Antitumor activity against human H157 cells by trypan blue exclusion assay; assay type: functional, cell-based; details: NCI-H157; method in brief: as §1
BT-20 [8] = experiment: Antitumor activity against human BT20 cells by trypan blue exclusion assay; assay type: functional, cell-based; method in brief: as §1
[9] = Antitumor activity against human multidrug-resistant 2008/17/4 cells by trypan blue exclusion assay; assay type: functional; method in brief: as §1
HCT-15 = experiment: Antitumor activity against human HCT15 cells by trypan blue exclusion assay; assay type: functional, cell-based; method in brief: as §1
[10] = Antitumor activity against human RF1 cells by trypan blue exclusion assay; assay type: functional, cell-based; method in brief: as §1
[11] = Antitumor activity against human multidrug-resistant MES-SA/DX5 cells by trypan blue exclusion assay; assay type: functional, cell-based; method in brief: as §1
HCT-116 = experiment: Antitumor activity against human HCT116 cells by trypan blue exclusion assay; assay type: functional, cell-based; method in brief: as §1
CCRF-CEM [12] = experiment: (§3) Antitumor activity against human CEM cells by trypan blue exclusion assay; assay type: functional, cell-based; method in brief: as §1
[13] = Antitumor activity against human H187 cells by trypan blue exclusion assay; assay type: functional, cell-based; details: NCI-H187; method in brief: as §1
[14] = Antitumor activity against human Namalwa cells by trypan blue exclusion assay; assay type: functional, cell-based; details: NAMALVA; method in brief: as §1
AGS = experiment: Antitumor activity against human AGS cells by trypan blue exclusion assay; assay type: functional, cell-based; method in brief: as §1
CCRF-CEM [15] = experiment: as §3; assay type: functional, cell-based; method in brief: as §1; remark: listed apart in the source
HUVEC = experiment: Cell cycle arrest in HUVEC cells by accumulation at G1 phase by FACS analysis; assay type: functional, cell-based; details: Homo sapiens
Method in brief: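 HUVEC were exposed to 20 nM compound in medium with 10% fetal bovine serum. At 24 h intervals, cells were fixed, stained with propidium iodide and analysed for DNA content by flow cytometry.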

MIA PaCa-2 [16] = experiment: Growth inhibition of human MiaPaCa2 cells after 3 weeks by soft agar colony formation assay; assay type: functional, cell-based; method in brief: as §2
MOLT-4 = experiment: Antitumor activity against human MOLT4 cells by trypan blue exclusion assay; assay type: functional, cell-based; method in brief: as §1
OVCAR-3 = experiment: Antitumor activity against human OVCAR-3 cells by trypan blue exclusion assay; assay type: functional, cell-based; method in brief: as §1
DU-145 [17] = experiment: Growth inhibition of human DU145 after 3 weeks by soft agar colony formation assay; assay type: functional, cell-based; method in brief: as §2
T47D = experiment: Antitumor activity against ER-positive human T47D cells by trypan blue exclusion assay; assay type: functional, cell-based; method in brief: as §1
[18] = Antitumor activity against human MES-SA cells by trypan blue exclusion assay; assay type: functional, cell-based; method in brief: as §1
BT-20 [19] = experiment: Antitumor activity against human BT20 xenografted athymic NCR-nu/nu mouse at 50 mg/kg, ip after 22 days
BT-20 [20] = experiment: Antitumor activity against ER-negative human BT20 xenografted athymic NCR-nu/nu mouse at 25 mg/kg, ip for every 4 days after 22 days; details: route intraperitoneal
BT-20 [21] = experiment: Antitumor activity against ER-negative human BT20 xenografted athymic NCR-nu/nu mouse at 50 mg/kg, ip every 2 days after 22 days; details: route intraperitoneal
Rattus norvegicus [22] = experiment: Neurotoxicity in rat at 100 mg/kg, iv; assay type: toxicity, organism-based; parameters: dose 100 mg/kg, route intravenous; details: in vivo
Method in brief: (§4)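 Rats were given the water-soluble phosphate form iv in single-dose and repeat-dose (28 daily injections) toxicology studies, with biochemical and cellular analysis.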

Mus musculus [23] = experiment: Neurotoxicity in CD1 mouse at 100 mg/kg, iv; assay type: toxicity, organism-based; parameters: dose 100 mg/kg, route intravenous; details: in vivo
Rattus norvegicus [24] = experiment: Hematotoxicity in rat at 100 mg/kg, iv; assay type: organism-based; parameters: dose 100 mg/kg, route intravenous; details: in vivo; method in brief: as §4
Mus musculus [25] = experiment: Hematotoxicity in CD1 mouse at 100 mg/kg, iv; assay type: organism-based; parameters: dose 100 mg/kg, route intravenous; details: in vivo
Method in brief: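 CD-1 mice received 200 µL iv of PBS or drug (10 mg/mL; 100 mg/kg). Bone marrow was taken from femur and tibia 12, 24 or 48 h later. Cells were cultured in duplicate in methylcellulose with stem cell factor 50 ng/mL, IL-3 10 ng/mL, IL-6 10 ng/mL, transferrin 200 µg/mL and erythropoietin 3 units/mL. Total, myeloid and lymphoid colony-forming units were counted after 1 week.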

Mus musculus [26] = experiment: Effect on liver damage in CD1 mouse at 100 mg/kg, iv; assay type: ADME, organism-based; parameters: dose 100 mg/kg, route intravenous; details: in vivo
Rattus norvegicus [27] = experiment: Effect on liver damage in rat at 100 mg/kg, iv; assay type: ADME, organism-based; parameters: dose 100 mg/kg, route intravenous; details: in vivo; method in brief: as §4

COc1cc(OC)c(/C=C/S(=O)(=O)Cc2ccc(OC)c(O)c2)c(OC)c1
IC50 (A549): 10 nM
IC50 (MIA PaCa-2 [1]): 4 nM
IC50 [2]: 7 nM
IC50 (DLD-1): 0.003 µM
IC50 (PC-3): 8 nM
IC50 (MCF7): 4 nM
IC50 (DU-145 [3]): 3 nM
IC50 (SK-OV-3): 6 nM
IC50 (COLO 205): 9 nM
IC50 (Raji): 4 nM
Activity (BT-20 [4]): Dose-dependent effect
IC50 (SW480): 7 nM
IC50 (Daudi): 7 nM
IC50 [5]: 5 nM
IC50 2008: 5 nM
IC50 [6]: 5 nM
IC50 (SK-MEL-28): 7 nM
IC50 (CEM/C2): 10 nM
IC50 (K562): 4 nM
IC50 [7]: 0.004 µM
IC50 (BT-20 [8]): 10 nM
IC50 [9]: 4 nM
IC50 (HCT-15): 8 nM
IC50 [10]: 6 nM
IC50 [11]: 5 nM
IC50 (HCT-116): 9 nM
IC50 (CCRF-CEM [12]): 9 nM
IC50 [13]: 7 nM
IC50 [14]: 6 nM
IC50 (AGS): 7 nM
IC50 (CCRF-CEM [15]): 10 nM
Activity (HUVEC): Active
Activity (MIA PaCa-2 [16]): Dose-dependent effect
IC50 (MOLT-4): 5 nM
IC50 (OVCAR-3): 6 nM
Activity (DU-145 [17]): Dose-dependent effect
IC50 (T47D): 6 nM
IC50 [18]: 6 nM

COc1ccc(CS(=O)(=O)/C=C/c2c(OC)cc(OC)cc2OC)cc1
IC50 (A549): 20 nM
IC50 (MIA PaCa-2 [1]): 8 nM
IC50 [2]: 40 nM
IC50 (DLD-1): 0.04 µM
IC50 (PC-3): 30 nM
IC50 (MCF7): 3 nM
IC50 (DU-145 [3]): 25 nM
Activity (BT-20 [19]): Active
IC50 (COLO 205): 15 nM
IC50 (Raji): 9 nM
IC50 (Daudi): 8 nM
IC50 [5]: 10 nM
IC50 [6]: 8 nM
Activity (BT-20 [20]): 74 mm3
IC50 (SK-MEL-28): 40 nM
IC50 (CEM/C2): 10 nM
IC50 [7]: 0.03 µM
IC50 (BT-20 [8]): 20 nM
IC50 (HCT-15): 20 nM
IC50 [10]: 8 nM
IC50 [11]: 10 nM
IC50 (CCRF-CEM [12]): 30 nM
IC50 [13]: 15 nM
IC50 [14]: 15 nM
IC50 (AGS): 20 nM
IC50 (CCRF-CEM [15]): 30 nM
Activity (HUVEC): Active
Activity (BT-20 [21]): 67.5 mm3
IC50 (MOLT-4): 9 nM
IC50 (OVCAR-3): 8 nM
IC50 (T47D): 25 nM
IC50 [18]: 10 nM

COc1cc(OC)c(/C=C/S(=O)(=O)Cc2ccc(OC)c(OP(=O)([O-])O)c2)c(OC)c1.[Na+]
IC50 (DLD-1): 0.007 µM
IC50 (DU-145 [3]): 2.5 nM
Activity (BT-20 [19]): Active
Activity (Rattus norvegicus [22]): Non-toxic
Activity (Mus musculus [23]): Non-toxic
Activity (BT-20 [4]): Dose-dependent effect
Activity (Rattus norvegicus [24]): Non-toxic
Activity (Mus musculus [25]): Non-toxic
IC50 [7]: 0.007 µM
IC50 (BT-20 [8]): 5 nM
Activity (Mus musculus [26]): Non-toxic
Activity (Rattus norvegicus [27]): Non-toxic
Activity (MIA PaCa-2 [16]): Dose-dependent effect
Activity (DU-145 [17]): Dose-dependent effect

COc1ccc(CS(=O)(=O)/C=C/c2cc(C)cc(C)c2)cc1
IC50 (DLD-1): > 20 µM
IC50 (DU-145 [3]): > 20000 nM
IC50 [7]: > 20 µM
IC50 (BT-20 [8]): > 20000 nM

COc1cc(OC)c(/C=C/S(=O)(=O)Cc2ccc(OC)c(OC)c2OC)c(OC)c1
IC50 (DLD-1): 15 µM
IC50 (DU-145 [3]): 12500 nM
IC50 [7]: 15 µM
IC50 (BT-20 [8]): 15000 nM

COc1ccc(CS(=O)(=O)/C=C/c2ccc(F)cc2OC)cc1
IC50 (DLD-1): 15 µM
IC50 (DU-145 [3]): 10000 nM
IC50 [7]: 20 µM
IC50 (BT-20 [8]): 15000 nM

COc1ccc(CS(=O)(=O)/C=C/c2ccc(Cl)cc2)cc1
IC50 (DLD-1): 3 µM
IC50 (DU-145 [3]): 2500 nM
IC50 [7]: 3.5 µM
IC50 (BT-20 [8]): 2000 nM

COc1ccc(CS(=O)(=O)/C=C/c2cc(OC)c(OC)cc2OC)cc1
IC50 (DLD-1): > 20 µM
IC50 (DU-145 [3]): > 20000 nM
IC50 [7]: > 20 µM
IC50 (BT-20 [8]): > 20000 nM

COc1ccc(CS(=O)(=O)/C=C/c2cc(OC)c(OC)c(OC)c2)cc1O
IC50 (DLD-1): 10 µM
IC50 (DU-145 [3]): 5000 nM
IC50 [7]: 10 µM
IC50 (BT-20 [8]): 7500 nM

COc1ccc(CS(=O)(=O)/C=C/c2ccc(F)cc2Cl)cc1
IC50 (DLD-1): 4 µM
IC50 (DU-145 [3]): 2000 nM
IC50 [7]: 2.5 µM
IC50 (BT-20 [8]): 2500 nM

COc1ccc(CS(=O)(=O)/C=C/c2cc(OC)c(OC)c(OC)c2)cc1
IC50 (DLD-1): > 20 µM
IC50 (DU-145 [3]): > 20000 nM
IC50 [7]: > 20 µM
IC50 (BT-20 [8]): > 20000 nM
